The term MIC denotes the least concentration at which growth counts as inhibited. A low value points to a more susceptible organism. For orientation: solubility means the dissolved amount per volume that the medium holds. A low value points to little dissolved substance.

Data on seven compounds can be found in ChEMBL document CHEMBL4145497, “Discovery of 2-aminothiazolyl berberine derivatives as effectively antibacterial agents toward clinically drug-resistant Gram-negative Acinetobacter baumanii” (Eur J Med Chem, 2018).

The subject of one data set is Staphylococcus aureus. Kind of data set: Antibacterial activity against Staphylococcus aureus ATCC 25923 after 18 to 24 hrs by CLSI two fold serial dilution method. It counts as functional.
Another data set deals with Bacillus subtilis. As to the kind of experiment: Antibacterial activity against Bacillus subtilis ATCC 21216 after 18 to 24 hrs by CLSI two fold serial dilution method. It counts as functional.
Another data set concerns Micrococcus luteus. As to the kind of experiment: Antibacterial activity against Micrococcus luteus ATCC 4698 after 18 to 24 hrs by CLSI two fold serial dilution method. It counts as functional.
The subject of the next data set is Escherichia coli. Kind of data set: Antibacterial activity against Escherichia coli DH52 after 18 to 24 hrs by CLSI two fold serial dilution method. It counts as functional.
The test system of the next data set is Pseudomonas aeruginosa. As to the kind of experiment: Antibacterial activity against Pseudomonas aeruginosa ATCC 27853 after 18 to 24 hrs by CLSI two fold serial dilution method. It is filed as functional.
Another data set concerns Candida albicans. As to the kind of experiment: Antifungal activity against Candida albicans ATCC 76615 by CLSI two fold serial dilution method. It is filed as functional.
For another data set, the system named is Cyberlindnera jadinii. As to the kind of experiment: Antifungal activity against Candida utilis ATCC 9950 by CLSI two fold serial dilution method. To be noted: Williopsis jadinii. It is filed as functional.
In another data set the test system is Pichia norvegensis. Kind of data set: Antifungal activity against Candida mycoderma ATCC 96918 by CLSI two fold serial dilution method. It is filed as functional.
For another data set, the system named is Aspergillus flavus. As to the kind of experiment: Antifungal activity against Aspergillus flavus ATCC 204304 by CLSI two fold serial dilution method. It is filed as functional.
The subject of the next data set is Saccharomyces cerevisiae. Kind of data set: Antifungal activity against Saccharomyces cerevisiae ATCC 9763 by CLSI two fold serial dilution method. It is filed as functional.
A further data set deals with Candida parapsilosis. As to the kind of experiment: Antifungal activity against Candida parapsilosis ATCC 22019 by CLSI two fold serial dilution method. It counts as functional. To be noted: Lodderomyces parapsilosis.
The nature of data set [1]: Aqueous solubility of the compound in phosphate buffer at pH 7.4 after 3 hrs by UV detection assay. It counts as physicochemical. The procedure, abridged:
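Water solubility measured at physiological pH, with berberine as the control.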

SMILES strings stand for the structures. Converted amounts (≈) assume the structure as drawn.

As to `COc1cc(/C=N/Nc2nccs2)c2c(c1O)CN1CCc3cc4c(cc3C1C2)OCO4` (centres undefined), the minimal inhibitory concentration (MIC) against Staphylococcus aureus amounted to 140 µM (≈ 63.1 µg/mL); against Bacillus subtilis, 140 µM (≈ 63.1 µg/mL); with Micrococcus luteus it was 70 µM (≈ 31.5 µg/mL); in the data set on Escherichia coli, 280 µM (≈ 126 µg/mL); against Pseudomonas aeruginosa it was 140 µM (≈ 63.1 µg/mL); against Candida albicans it was 140 µM (≈ 63.1 µg/mL). In addition, the MIC against Cyberlindnera jadinii came out at 280 µM (≈ 126 µg/mL); in the data set on Pichia norvegensis, 140 µM (≈ 63.1 µg/mL); in the data set on Aspergillus flavus, 280 µM (≈ 126 µg/mL); against Saccharomyces cerevisiae, 570 µM (≈ 257 µg/mL); against Candida parapsilosis it was 40 µM (≈ 18 µg/mL). This compound yielded a solubility at 3 h in data set [1] of 1660 µg/mL (≈ 3.68 mM).

On to `COc1cc(/C=N/Nc2nccs2)c2c(c1OCc1ccccc1)CN1CCc3cc4c(cc3C1C2)OCO4` (centres undefined), for which the minimum inhibitory concentration (MIC) was 240 µM (≈ 130 µg/mL) against Staphylococcus aureus; 470 µM (≈ 254 µg/mL) against Bacillus subtilis; 240 µM (≈ 130 µg/mL) in the data set with Micrococcus luteus; 950 µM (≈ 514 µg/mL) in the data set with Escherichia coli; 240 µM (≈ 130 µg/mL) in the data set on Pseudomonas aeruginosa; 470 µM (≈ 254 µg/mL) in the data set on Candida albicans. Besides, the MIC against Cyberlindnera jadinii turned out to be 470 µM (≈ 254 µg/mL); in the data set on Pichia norvegensis, 60 µM (≈ 32.4 µg/mL); in the data set with Aspergillus flavus, 950 µM (≈ 514 µg/mL); with Saccharomyces cerevisiae, 950 µM (≈ 514 µg/mL); with Candida parapsilosis it was 60 µM (≈ 32.4 µg/mL). The solubility at 3 h in data set [1] was in the range of 374 to 3190 µg/mL (≈ 0.692 to 5.9 mM).

Turning to `COc1cc(/C=N/Nc2nccs2)c2c(c1OCc1cccc(Cl)c1)CN1CCc3cc4c(cc3C1C2)OCO4` (centres undefined), the MIC against Staphylococcus aureus stood at 220 µM (≈ 127 µg/mL); in the data set with Bacillus subtilis it was 110 µM (≈ 63.3 µg/mL); against Micrococcus luteus, 220 µM (≈ 127 µg/mL); in the data set on Escherichia coli it was 890 µM (≈ 512 µg/mL); in the data set with Pseudomonas aeruginosa, 220 µM (≈ 127 µg/mL); in the data set on Candida albicans, 450 µM (≈ 259 µg/mL). Also, the MIC was determined as 450 µM (≈ 259 µg/mL) in the data set on Cyberlindnera jadinii; 220 µM (≈ 127 µg/mL) against Pichia norvegensis; 450 µM (≈ 259 µg/mL) with Aspergillus flavus; 890 µM (≈ 512 µg/mL) in the data set on Saccharomyces cerevisiae; 60 µM (≈ 34.5 µg/mL) with Candida parapsilosis. This compound came in with a solubility at 3 h in [1] of 374 to 3190 µg/mL (≈ 0.65 to 5.55 mM).

Consider `COc1cc(/C=N/Nc2nccs2)c2c(c1OCc1ccc(Cl)cc1)CN1CCc3cc4c(cc3C1C2)OCO4` (centres undefined), for which the minimum inhibitory concentration (MIC) was found to be 450 µM (≈ 259 µg/mL) against Staphylococcus aureus; 450 µM (≈ 259 µg/mL) in the data set with Bacillus subtilis; 220 µM (≈ 127 µg/mL) in the data set with Micrococcus luteus; 110 µM (≈ 63.3 µg/mL) in the data set with Escherichia coli; 220 µM (≈ 127 µg/mL) in the data set on Pseudomonas aeruginosa; 450 µM (≈ 259 µg/mL) against Candida albicans. Further, the MIC came out at 220 µM (≈ 127 µg/mL) in the data set on Cyberlindnera jadinii; 450 µM (≈ 259 µg/mL) against Pichia norvegensis; 890 µM (≈ 512 µg/mL) in the data set on Aspergillus flavus; 890 µM (≈ 512 µg/mL) in the data set with Saccharomyces cerevisiae; 60 µM (≈ 34.5 µg/mL) in the data set on Candida parapsilosis. For the same compound, in [1], the solubility at 3 h lay in the range of 374 to 3190 µg/mL (≈ 0.65 to 5.55 mM).

`CCCCOc1c(OC)cc(/C=N/Nc2nccs2)c2c1CN1CCc3cc4c(cc3C1C2)OCO4` (centres undefined): the minimal inhibitory concentration (MIC) against Staphylococcus aureus was 60 µM (≈ 30.4 µg/mL); with Bacillus subtilis, 250 µM (≈ 127 µg/mL); against Micrococcus luteus, 250 µM (≈ 127 µg/mL); with Escherichia coli, 60 µM (≈ 30.4 µg/mL); against Pseudomonas aeruginosa it was 250 µM (≈ 127 µg/mL); against Candida albicans, 250 µM (≈ 127 µg/mL). Besides, the MIC worked out at 250 µM (≈ 127 µg/mL) against Cyberlindnera jadinii; 250 µM (≈ 127 µg/mL) with Pichia norvegensis; 510 µM (≈ 258 µg/mL) in the data set with Aspergillus flavus; 510 µM (≈ 258 µg/mL) in the data set on Saccharomyces cerevisiae; 8 µM (≈ 4.05 µg/mL) against Candida parapsilosis. The compound also displayed a solubility at 3 h in [1] of 7020 to 10200 µg/mL (≈ 13.9 to 20.1 mM).

In the case of `C=CCOc1c(OC)cc(/C=N/Nc2nccs2)c2c1CN1CCc3cc4c(cc3C1C2)OCO4` (centres undefined), the minimum inhibitory concentration (MIC) came to 30 µM (≈ 14.7 µg/mL) against Staphylococcus aureus; 520 µM (≈ 255 µg/mL) in the data set with Bacillus subtilis; 130 µM (≈ 63.8 µg/mL) in the data set on Micrococcus luteus; 130 µM (≈ 63.8 µg/mL) in the data set with Escherichia coli; 260 µM (≈ 128 µg/mL) with Pseudomonas aeruginosa; 130 µM (≈ 63.8 µg/mL) against Candida albicans. In addition, the MIC against Cyberlindnera jadinii came to 130 µM (≈ 63.8 µg/mL); in the data set with Pichia norvegensis, 520 µM (≈ 255 µg/mL); in the data set with Aspergillus flavus it was 260 µM (≈ 128 µg/mL); against Saccharomyces cerevisiae, 1040 µM (≈ 510 µg/mL); in the data set on Candida parapsilosis, 70 µM (≈ 34.3 µg/mL). Moreover, in [1], the solubility at 3 h was in the range of 7020 to 10200 µg/mL (≈ 14.3 to 20.8 mM).

In the case of `COc1cc(/C=N/Nc2nccs2)c2c(c1OCc1ccc(Cl)c(Cl)c1)CN1CCc3cc4c(cc3C1C2)OCO4` (centres undefined), the MIC against Staphylococcus aureus was determined as 110 µM (≈ 67 µg/mL); against Bacillus subtilis it was 210 µM (≈ 128 µg/mL); against Micrococcus luteus, 420 µM (≈ 256 µg/mL); with Escherichia coli it was 110 µM (≈ 67 µg/mL); with Pseudomonas aeruginosa it was 110 µM (≈ 67 µg/mL); with Candida albicans, 420 µM (≈ 256 µg/mL). The minimal inhibitory concentration (MIC) amounted to 420 µM (≈ 256 µg/mL) in the data set on Cyberlindnera jadinii; 210 µM (≈ 128 µg/mL) in the data set on Pichia norvegensis; 420 µM (≈ 256 µg/mL) in the data set with Aspergillus flavus; 840 µM (≈ 512 µg/mL) with Saccharomyces cerevisiae; 110 µM (≈ 67 µg/mL) against Candida parapsilosis. The same compound yielded a solubility at 3 h in data set [1] of 374 to 3190 µg/mL (≈ 0.614 to 5.23 mM).
